One may read the Ki as the dissociation constant of the complex between target and ligand, obtained from inhibition or displacement.

These results are taken from ChEMBL document CHEMBL3232956, “Solid-supported synthesis, molecular modeling, and biological activity of long-chain arylpiperazine derivatives with cyclic amino acid amide fragments as 5-HT(7) and 5-HT(1A) receptor ligands” (Eur J Med Chem, 2014).

What all share (type): cell-based
Experiment [1] addresses 5-hydroxytryptamine receptor 7 (Homo sapiens, UniProt P34969). Kind of experiment: Displacement of [3H]-5-CT from human 5-HT7 receptor expressed in HEK293 cells after 1 hr by beta-counting. For orientation: In a radioligand displacement assay an active substance lowers the binding of a labelled ligand.
In experiment [2] the test system is HEK293. In words: Selectivity ratio of Ki for human 5-HT7 receptor expressed in HEK293 cells to Ki for human 5-HT1A receptor expressed in HEK293 cells. The method in brief:
(§1)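 Ratios computed from Ki values from radioligand displacement in HEK293 membranes stably expressing human receptors: [3H]-8-OH-DPAT for 5-HT1A (1 h, room temperature) and [3H]-5-CT for 5-HT7b (1 h, 37 °C), filtration read-out. Each compound in triplicate at 7-8 concentrations (10^-11–10^-4 M); Ki by Cheng-Prusoff.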

Experiment [3] has as its system HEK293. Kind of experiment: Selectivity ratio of Ki for human 5-HT1A receptor expressed in HEK293 cells to Ki for human 5-HT7 receptor expressed in HEK293 cells. The method in brief: as §1
Experiment [4] deals with T1, 5-hydroxytryptamine receptor 1A (Homo sapiens, UniProt P08908).
T1 sequence (P08908 whole entry): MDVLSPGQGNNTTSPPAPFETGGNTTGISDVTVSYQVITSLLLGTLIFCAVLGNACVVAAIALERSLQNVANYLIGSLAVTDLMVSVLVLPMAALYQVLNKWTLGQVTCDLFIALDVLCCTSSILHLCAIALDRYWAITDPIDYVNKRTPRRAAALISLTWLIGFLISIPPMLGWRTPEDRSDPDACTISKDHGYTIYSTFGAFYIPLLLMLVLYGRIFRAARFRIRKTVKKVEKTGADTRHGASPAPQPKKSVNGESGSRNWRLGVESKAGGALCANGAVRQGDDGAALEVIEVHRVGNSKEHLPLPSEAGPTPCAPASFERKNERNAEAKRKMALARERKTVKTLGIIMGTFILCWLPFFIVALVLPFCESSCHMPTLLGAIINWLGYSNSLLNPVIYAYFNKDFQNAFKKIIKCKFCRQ
In words: Displacement of [3H]-8-OH-DPAT from human 5-HT1A receptor expressed in HEK293 cells after 1 hr by beta-counting. The method in brief: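 Human 5-HT1A receptor stably expressed in HEK293 cells; pellet homogenized in 20 vol buffer (50 mM Tris-HCl, 0.1 mM EDTA, 4 mM MgCl2, 0.1% ascorbate, pargyline), spun twice 35,000 g 20 min 4 °C, 15 min 37 °C between spins. Displacement of [3H]-8-OH-DPAT (187 Ci/mmol), 1 h room temperature; filtration, filter-bound radioactivity. Triplicate at 7-8 concentrations (10^-11–10^-4 M); Ki via Cheng-Prusoff.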

5-hydroxytryptamine receptor 7, sequence (P34969 whole entry): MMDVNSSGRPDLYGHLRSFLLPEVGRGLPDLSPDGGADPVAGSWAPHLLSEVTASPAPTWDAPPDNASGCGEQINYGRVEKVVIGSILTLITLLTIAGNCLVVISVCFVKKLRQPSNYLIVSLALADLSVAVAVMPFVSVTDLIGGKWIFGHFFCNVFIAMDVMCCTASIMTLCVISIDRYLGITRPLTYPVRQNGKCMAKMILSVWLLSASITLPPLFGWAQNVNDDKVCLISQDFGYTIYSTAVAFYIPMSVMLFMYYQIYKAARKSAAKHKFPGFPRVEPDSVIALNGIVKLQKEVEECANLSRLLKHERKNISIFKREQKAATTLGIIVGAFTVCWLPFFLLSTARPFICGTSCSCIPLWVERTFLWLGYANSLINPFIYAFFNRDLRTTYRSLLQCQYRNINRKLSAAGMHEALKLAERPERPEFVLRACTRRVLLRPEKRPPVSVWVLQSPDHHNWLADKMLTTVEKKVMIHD

On to `NC(=O)[C@@H]1CCCN1C(=O)CCCCCCN1CCN(c2noc3ccccc23)CC1`, for which the Ki was 0.101 µM in experiment [1] and 0.122 µM in experiment [4]. Moreover, the Ratio Ki is below 1 in the experiment with HEK293 [2] and 1 in the experiment on HEK293 [3].
The matching figures for `NC(=O)[C@@H]1Cc2ccccc2CN1C(=O)CCCCCN1CCN(c2ccccc2O)CC1`: 0.476 µM, 0.072 µM, 7 and below 1.
The matching figures for `NC(=O)[C@@H]1CCCN1C(=O)CCCCCN1CCN(c2cccc(Cl)c2)CC1`: 0.478 µM, 0.038 µM, 13 and below 1.
For `NC(=O)[C@@H]1Cc2ccccc2CN1C(=O)CCCCCCN1CCN(c2noc3ccccc23)CC1`, the values for the Ki in experiment [1] and in experiment [4] were 0.028 µM and 0.089 µM, respectively. The Ratio Ki in the experiment on HEK293 [2] is below 1; in the experiment with HEK293 [3], 3.
As to `COc1ccccc1N1CCN(CCCCCC(=O)N2Cc3ccccc3C[C@H]2C(N)=O)CC1`, the Ki in experiment [1] worked out at 0.302 µM; in experiment [4], 0.012 µM. Besides, the Ratio Ki in the experiment on HEK293 [2] is 25; with HEK293 [3], below 1.
In the case of `NC(=O)[C@@H]1Cc2ccccc2CN1C(=O)CCCCCN1CCN(c2ccc(F)cc2)CC1`, the results for the Ki in experiment [1] and in experiment [4] were 0.107 µM and 0.643 µM, respectively. Further, the Ratio Ki was below 1 in the experiment on HEK293 [2] and 6 in the experiment on HEK293 [3].
On to `NC(=O)[C@@H]1Cc2ccccc2CN1C(=O)CCCCCN1CCN(c2cccc(Cl)c2Cl)CC1`, for which the Ki in experiment [1] stood at 0.095 µM; in experiment [4], 0.016 µM. Further, the values for the Ratio Ki in the experiment with HEK293 [2] and in the experiment with HEK293 [3] were 6 and below 1, respectively.
With `NC(=O)[C@@H]1Cc2ccccc2CN1C(=O)CCCCCN1CCN(c2ccccc2Cl)CC1`, the Ki in experiment [1] is 0.393 µM; in experiment [4] it was 0.236 µM. Further, the results for the Ratio Ki in the experiment with HEK293 [2] and in the experiment with HEK293 [3] were 2 and below 1, respectively.
On to `CSc1ccccc1N1CCN(Cc2ccc(C(=O)N3CCC[C@H]3C(N)=O)cc2)CC1`, for which the inhibitory constant (Ki) in experiment [1] was 0.567 µM; in experiment [4] it was 0.313 µM. Moreover, the Ratio Ki is 2 in the experiment on HEK293 [2] and below 1 in the experiment with HEK293 [3].
As to `CSc1ccccc1N1CCN(CCCCCCC(=O)N2Cc3ccccc3C[C@H]2C(N)=O)CC1`, the inhibition constant Ki in experiment [1] was 0.111 µM; in experiment [4] it was 0.002 µM. Also, the figures for the Ratio Ki with HEK293 [2] and with HEK293 [3] were 55 and below 1, respectively.
Consider `COc1ccccc1N1CCN(CCCCC(=O)N2Cc3ccccc3C[C@H]2C(N)=O)CC1`, for which the Ki in experiment [1] was determined as 0.551 µM; in experiment [4], 0.107 µM. Also, the Ratio Ki was 5 with HEK293 [2] and below 1 in the experiment on HEK293 [3].
The matching figures for `CSc1ccccc1N1CCN(CCCCCC(=O)N2Cc3ccccc3C[C@H]2C(N)=O)CC1`: 0.078 µM, below 0.001 µM, above 78 and below 1.
Take `CSc1ccccc1N1CCN(CCCCCCC(=O)N2CCC[C@H]2C(N)=O)CC1`: the Ki is 0.495 µM in experiment [1] and 0.023 µM in experiment [4]. For the same molecule, the Ratio Ki with HEK293 [2] was 21; with HEK293 [3], below 1.
For `COc1ccccc1N1CCN(CCCCC(=O)N2CCC[C@H]2C(N)=O)CC1`, in that order: 0.634 µM, 0.214 µM, 3 and below 1.
The matching figures for `NC(=O)[C@@H]1CCCN1C(=O)CCCCCN1CCN(c2ccccc2F)CC1`: 3.13 µM, 0.141 µM, 22 and below 1.
As for `NC(=O)[C@@H]1Cc2ccccc2CN1C(=O)CCCCN1CCN(c2ccc(F)cc2)CC1`, the figures for the Ki in experiment [1] and in experiment [4] were 0.295 µM and 1.91 µM, respectively. Besides, the Ratio Ki in the experiment with HEK293 [2] is below 1; in the experiment with HEK293 [3], 6.
For `NC(=O)[C@@H]1Cc2ccccc2CN1C(=O)CCCCCN1CCN(c2noc3ccccc23)CC1`, in that order: 0.022 µM, 0.23 µM, below 1 and 10.
As for `NC(=O)[C@@H]1CCCN1C(=O)CCCCN1CCN(c2ccccc2O)CC1`, the Ki in experiment [1] was found to be 1.87 µM; in experiment [4], 0.052 µM. Besides, the Ratio Ki in the experiment with HEK293 [2] was 36; in the experiment on HEK293 [3] it was below 1.
On to `NC(=O)[C@@H]1Cc2ccccc2CN1C(=O)CCCCN1CCN(c2ccc(Cl)cc2)CC1`, for which the results for the Ki in experiment [1] and in experiment [4] were 0.223 µM and 0.211 µM, respectively. Besides, the Ratio Ki in the experiment on HEK293 [2] was 1; in the experiment with HEK293 [3], below 1.
Take `NC(=O)[C@@H]1CCCN1C(=O)CCCCCN1CCN(c2noc3ccccc23)CC1`: the Ki was 0.05 µM in experiment [1] and 0.214 µM in experiment [4]. The Ratio Ki is below 1 in the experiment with HEK293 [2] and 4 in the experiment with HEK293 [3].
As to `NC(=O)[C@@H]1CCCN1C(=O)CCCCCN1CCN(c2cccc(Cl)c2Cl)CC1`, the Ki in experiment [1] was 0.179 µM; in experiment [4], 0.004 µM. Further, the Ratio Ki in the experiment with HEK293 [2] was 45; with HEK293 [3], below 1.
For `NC(=O)[C@@H]1CCCN1C(=O)CCCCN1CCN(c2noc3ccccc23)CC1`, in that order: 0.108 µM, 2.91 µM, below 1 and 27.
The matching figures for `COc1ccccc1N1CCN(CCCCCC(=O)N2CCC[C@H]2C(N)=O)CC1`: 1.2 µM, 0.044 µM, 27 and below 1.
For `COc1ccccc1N1CCN(Cc2ccc(C(=O)N3CCC[C@H]3C(N)=O)cc2)CC1`, in that order: 4.15 µM, 6.31 µM, below 1 and 2.
Regarding `CSc1ccccc1N1CCN(CCCCCC(=O)N2CCC[C@H]2C(N)=O)CC1`, the results for the Ki in experiment [1] and in experiment [4] were 0.153 µM and 0.014 µM, respectively. The values for the Ratio Ki in the experiment with HEK293 [2] and with HEK293 [3] were 11 and below 1, respectively.
The matching figures for `NC(=O)[C@@H]1Cc2ccccc2CN1C(=O)CCCCCN1CCN(c2cccc(Cl)c2)CC1`: 0.725 µM, 0.499 µM, 1 and below 1.
As for `NC(=O)[C@@H]1Cc2ccccc2CN1C(=O)c1ccc(CN2CCN(c3cccc(Cl)c3Cl)CC2)cc1`, the figures for the Ki in experiment [1] and in experiment [4] were 1.2 µM and 0.212 µM, respectively. Further, the Ratio Ki is 6 in the experiment on HEK293 [2] and below 1 in the experiment on HEK293 [3].
Regarding `NC(=O)[C@@H]1CCCN1C(=O)CCCCCN1CCN(c2ccccc2Cl)CC1`, the Ki turned out to be 1.31 µM in experiment [1] and 0.232 µM in experiment [4]. The Ratio Ki in the experiment on HEK293 [2] was 6; with HEK293 [3], below 1.
For `NC(=O)[C@@H]1CCCN1C(=O)CCCCCN1CCN(c2ccc(F)cc2)CC1`, in that order: 1.19 µM, 0.573 µM, 2 and below 1.
The matching figures for `CSc1ccccc1N1CCN(Cc2ccc(C(=O)N3Cc4ccccc4C[C@H]3C(N)=O)cc2)CC1`: 0.148 µM, 0.122 µM, 1 and below 1.
For `NC(=O)[C@@H]1Cc2ccccc2CN1C(=O)CCCCN1CCN(c2noc3ccccc23)CC1`, in that order: 0.018 µM, 0.377 µM, below 1 and 21.
For the molecule `CSc1ccccc1N1CCN(CCCCCC(=O)NC2CCCc3ccccc32)CC1` (stereo unspecified), the Ki in experiment [1] came out at 0.00022 µM.
As for `NC(=O)[C@@H]1CCCN1C(=O)CCCCN1CCN(c2cccc(Cl)c2Cl)CC1`, the Ki in experiment [1] was 0.113 µM; in experiment [4], 0.083 µM. Besides, the Ratio Ki in the experiment with HEK293 [2] and with HEK293 [3] was below 1 throughout.
In the case of `CSc1ccccc1N1CCN(CCCCC(=O)N2Cc3ccccc3C[C@H]2C(N)=O)CC1`, the Ki came out at 0.051 µM in experiment [1] and 0.018 µM in experiment [4]. Further, the Ratio Ki in the experiment with HEK293 [2] is 3; in the experiment with HEK293 [3], below 1.
For the molecule `COc1ccccc1N1CCN(Cc2ccc(C(=O)N3Cc4ccccc4C[C@H]3C(N)=O)cc2)CC1`, the Ki in experiment [1] is 0.579 µM; in experiment [4] it was 0.077 µM. For the same molecule, the Ratio Ki in the experiment with HEK293 [2] is 7; in the experiment with HEK293 [3], below 1.
The matching figures for `CSc1ccccc1N1CCN(CCCCC(=O)N2CCC[C@H]2C(N)=O)CC1`: 0.163 µM, 0.047 µM, 3 and below 1.
